Assay results as given in ChEMBL document CHEMBL1799977, “Discovery of MK-0952, a selective PDE4 inhibitor for the treatment of long-term memory loss and mild cognitive impairment” (Bioorg Med Chem Lett, 2010).
Activity calls are given as the source filed them. No cut-off for these calls is given here.

How the values were obtained:
[1] = Ratio IC50 for PDE4 activity in human whole blood to IC50 for PDE4; type: tissue-based
Method in brief: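 Ratio of two IC50s. The numerator is from human whole blood stimulated with LPS, read as inhibition of TNF-α release. The denominator (PDE4QT) is the mean of the IC50s on the PDE4A, B and D catalytic domains. These were expressed as GST constructs in Sf9 cells by baculovirus. Each IC50 is the average of at least two experiments.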

[2] = target: 3',5'-cyclic-AMP phosphodiesterase 4A (Homo sapiens, UniProt P27815); experiment: Inhibition of PDE4A; settings: pooled result: one value given for 3 cell lines, strains, targets or settings
Method in brief: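 Catalytic domains of PDE4A, B and D expressed as GST constructs in SF9 cells (baculovirus). IC50s are averages of at least two experiments.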

Phosphodiesterase 4 = Phosphodiesterase 4 (Homo sapiens, UniProt P27815+Q08499+Q07343+Q08493); experiment: Inhibition of PDE4 activity in human whole blood assessed as inhibition of LPS-induced TNF-alpha release
[3] = (§1) Oral bioavailability in Sprague-Dawley rat at 10 mg/kg; type: ADME, organism-based; settings: Sprague-Dawley, in vivo
[4] = (§2) Half life in Sprague-Dawley rat at 10 mg/kg, po and 5 mg/kg, iv; type: ADME, organism-based; settings: Sprague-Dawley, in vivo
Rattus norvegicus [5] = experiment: as §1; type: ADME, organism-based; settings: in vivo
Rattus norvegicus [6] = experiment: as §2; type: ADME, organism-based; settings: in vivo
Rattus norvegicus [7] = experiment: Cognitive enhancing effect in Lister rat assessed as recognition of novel object at 0.01 mg/kg, po pretreated 90 mins before sample phase by novel object recognition test; type: functional, organism-based; set-up: dose 0.01 mg/kg
Method in brief: (§3)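 Novel object recognition in rats. Oral dosing in 0.5% methocel 90 min before the sample trial, which ended at 25 s of exploration or 3 min. Choice trial followed with a familiar and a novel object. d2 score = (novel − familiar)/total exploration. n = 21–24; Newman–Keuls test.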

Rattus norvegicus [8] = experiment: Cognitive enhancing effect in Lister rat assessed as recognition of novel object at 0.1 mg/kg, po pretreated 90 mins before sample phase by novel object recognition test; type: functional, organism-based; set-up: dose 0.1 mg/kg; method in brief: as §3
[9] = Drug level in rat plasma at 0.1 mg/kg, po measured 90 mins post dose; type: ADME, organism-based; set-up: dose 0.1 mg/kg, route oral
[10] = Drug level in rat brain at 0.1 mg/kg, po measured 90 mins post dose; type: ADME, organism-based; set-up: dose 0.1 mg/kg, route oral; settings: read-out: Drug uptake
[11] = Drug level in rat plasma at 0.5 mg/kg, po measured 90 mins post dose; type: ADME, organism-based; set-up: dose 0.5 mg/kg, route oral
[12] = Drug level in rat brain at 0.5 mg/kg, po measured 90 mins post dose; type: ADME, organism-based; set-up: dose 0.5 mg/kg, route oral; settings: read-out: Drug uptake
[13] = Drug level in rat plasma at 1 mg/kg, po measured 90 mins post dose; type: ADME, organism-based; set-up: dose 1 mg/kg, route oral
[14] = Drug level in rat brain at 1 mg/kg, po measured 90 mins post dose; type: ADME, organism-based; set-up: dose 1 mg/kg, route oral; settings: read-out: Drug uptake
[15] = Drug level in rat plasma at 5 mg/kg, po measured 90 mins post dose; type: ADME, organism-based; set-up: dose 5 mg/kg, route oral
[16] = Drug level in rat brain at 5 mg/kg, po measured 90 mins post dose; type: ADME, organism-based; set-up: dose 5 mg/kg, route oral; settings: read-out: Drug uptake
[17] = Drug level in rat plasma at 10 mg/kg, po measured 90 mins post dose; type: ADME, organism-based; set-up: dose 10 mg/kg, route oral
[18] = Drug level in rat brain at 10 mg/kg, po measured 90 mins post dose; type: ADME, organism-based; set-up: dose 10 mg/kg, route oral; settings: read-out: Drug uptake

Sequence of 3',5'-cyclic-AMP phosphodiesterase 4A (P27815 whole entry, the tested form may be a part): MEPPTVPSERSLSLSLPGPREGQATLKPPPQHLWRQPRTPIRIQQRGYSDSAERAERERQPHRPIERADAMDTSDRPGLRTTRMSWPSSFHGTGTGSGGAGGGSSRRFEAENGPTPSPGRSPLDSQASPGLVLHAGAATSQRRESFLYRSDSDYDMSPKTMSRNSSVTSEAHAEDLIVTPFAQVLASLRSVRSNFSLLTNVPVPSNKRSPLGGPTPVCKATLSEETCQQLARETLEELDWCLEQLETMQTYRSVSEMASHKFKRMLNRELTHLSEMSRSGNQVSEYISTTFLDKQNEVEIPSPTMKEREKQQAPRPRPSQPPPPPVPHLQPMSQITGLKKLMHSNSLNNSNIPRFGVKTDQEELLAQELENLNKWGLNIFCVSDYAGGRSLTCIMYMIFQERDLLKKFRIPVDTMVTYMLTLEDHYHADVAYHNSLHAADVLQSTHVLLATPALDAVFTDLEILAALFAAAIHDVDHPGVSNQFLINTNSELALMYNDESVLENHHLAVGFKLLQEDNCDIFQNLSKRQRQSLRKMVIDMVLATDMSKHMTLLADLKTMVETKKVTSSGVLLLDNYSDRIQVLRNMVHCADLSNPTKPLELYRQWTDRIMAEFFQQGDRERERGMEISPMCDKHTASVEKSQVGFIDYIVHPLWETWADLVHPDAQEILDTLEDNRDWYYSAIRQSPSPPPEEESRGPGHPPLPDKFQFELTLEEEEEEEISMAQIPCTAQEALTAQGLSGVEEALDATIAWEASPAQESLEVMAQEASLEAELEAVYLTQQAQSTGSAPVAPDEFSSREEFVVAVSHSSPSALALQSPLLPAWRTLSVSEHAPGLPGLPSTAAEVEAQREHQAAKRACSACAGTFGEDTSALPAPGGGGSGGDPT

IC50 [2]	IC50 (Phosphodiesterase 4)	bioavailability [3]	half-life [4]	Structure (SMILES)	Ratio IC50 [1]	also measured
				O=C(NC1CC1)c1cn(-c2cccc(-c3ccc(C4CC4C(=O)O)cc3)c2)c2ncccc2c1=O (racemic) [listing 1 of 2 here]	526	
0.58 nM	280 nM	58%	4.1 h	CC1(NC(=O)c2cn(-c3cccc(-c4ccc(C5CC5C(=O)O)cc4)c3)c3ncccc3c2=O)CC1 (racemic)	482	
1.6 nM	160 nM			O=C(NC1CC1)c1cn(-c2cccc(-c3ccc(C4CC4C(=O)O)cc3)c2)c2ncccc2c1=O (cis isomer) [listing 1 of 2 here]		F (Rattus norvegicus [5]): 30%; t1/2 (Rattus norvegicus [6]): 3.9 h
0.51 nM	510 nM	25%	3.2 h	O=C(NCC(F)(F)F)c1cn(-c2cccc(-c3ccc(C4CC4C(=O)O)cc3)c2)c2ncccc2c1=O (racemic)	1080	
0.88 nM	610 nM	30%	6.1 h	CC(C)(Cc1ccc(-c2cccc(-n3cc(C(=O)NC4CC4)c(=O)c4cccnc43)c2)cc1)C(=O)O	693	
1 nM	1000 nM			O=C(NC1CC1)c1cn(-c2cccc(-c3ccc([C@@H]4C[C@H]4C(=O)O)cc3)c2)c2ncccc2c1=O	1000	
4.6 nM	1300 nM	35%	4.7 h	O=C(NC1CC1)c1cn(-c2cccc(-c3ccccc3C3CC3C(=O)O)c2)c2ncccc2c1=O (racemic)	282	
0.46 nM	150 nM			O=C(NC1CC1)c1cn(-c2cccc(-c3ccc([C@H]4C[C@@H]4C(=O)O)c(F)c3)c2)c2ncccc2c1=O	330	
0.54 nM	1400 nM			CC(C)(c1cc(-c2cccc(-c3ccc(C4CC4C(=O)O)cc3)c2)c2ncccc2c1)S(C)(=O)=O (single isomer, unassigned; enantiomer A)		
				O=C(NC1CC1)c1cn(-c2cccc(-c3ccc([C@@H]4C[C@H]4C(=O)O)c(F)c3)c2)c2ncccc2c1=O	1040	Activity (Rattus norvegicus [7]): Active; Activity (Rattus norvegicus [8]): Active
0.55 nM	> 5000 nM	5%	2.4 h	O=C(NC1CC1)c1cn(-c2cccc(-c3ccc(C4CC4c4nnn[nH]4)cc3)c2)c2ncccc2c1=O (racemic)	> 9090	
0.66 nM	230 nM			O=C(NC1CC1)c1cn(-c2cccc(-c3ccc([C@H]4C[C@@H]4C(=O)O)cc3)c2)c2ncccc2c1=O	350	
0.52 nM	220 nM	20%	2.4 h	O=C(NC1CCC1)c1cn(-c2cccc(-c3ccc(C4CC4C(=O)O)cc3)c2)c2ncccc2c1=O (racemic)	432	
				O=C(NC1CC1)c1cn(-c2cccc(-c3ccc([C@@H]4C[C@H]4C(=O)[O-])c(F)c3)c2)c2ncccc2c1=O.[Na+]		concentration at 1.5 h [9]: 590 nM; concentration at 1.5 h [10]: 12 nM; concentration at 1.5 h [11]: 1340 nM; concentration at 1.5 h [12]: 47 nM; concentration at 1.5 h [13]: 3410 nM; concentration at 1.5 h [14]: 110 nM; concentration at 1.5 h [15]: 8190 nM; concentration at 1.5 h [16]: 290 nM; concentration at 1.5 h [17]: 18800 nM; concentration at 1.5 h [18]: 590 nM
0.57 nM	300 nM			O=C(NC1CC1)c1cn(-c2cccc(-c3ccc(C4CC4C(=O)O)cc3)c2)c2ncccc2c1=O (racemic) [listing 2 of 2 here]		F (Rattus norvegicus [5]): 78%; t1/2 (Rattus norvegicus [6]): 1.7 h
0.32 nM	600 nM			CC(C)(c1cc(-c2cccc(-c3ccc(C4CC4C(=O)O)cc3)c2)c2ncccc2c1)S(C)(=O)=O (single isomer, unassigned; enantiomer B)		
0.35 nM	200 nM			O=C(NCC1CC1)c1cn(-c2cccc(-c3ccc(C4CC4C(=O)O)cc3)c2)c2ncccc2c1=O (racemic)	571	
0.54 nM	110 nM	100%	1 h	O=C(NC1CC1)c1cn(-c2cccc(-c3cccc(C4CC4C(=O)O)c3)c2)c2ncccc2c1=O (racemic)	203	
				O=C(NC1CC1)c1cn(-c2cccc(-c3ccc(C4CC4C(=O)O)cc3)c2)c2ncccc2c1=O (cis isomer) [listing 2 of 2 here]	100	
32 nM	> 40000 nM			CC(C)(C)NC(=O)c1cn(-c2cccc(-c3ccc(C4CC4C(=O)O)cc3)c2)c2ncccc2c1=O (racemic)	> 1140	
17 nM	6400 nM			O=C(NC1(O)CC1)c1cn(-c2cccc(-c3ccc(C4CC4C(=O)O)cc3)c2)c2ncccc2c1=O (racemic)	376	
0.85 nM	75 nM	62%	5.1 h	CC(C)(CC(=O)O)c1ccc(-c2cccc(-n3cc(C(=O)NC4CC4)c(=O)c4cccnc43)c2)cc1	88	
